Calls of active or inactive are those of the source. The rule behind the calls is not given here.
Key:
J774.A1 [1] = experiment: Inhibition of NF-kappaB pathway in LPS-induced mouse J774.A1 cells assessed as inhibition of p65 phosphorylation preincubated with compound for 2 hrs followed by LPS-stimulation and measured after 30 mins by Western blot analysis; assay type: cell-based; conditions: dose 5-10 µM, time 2.5 hrs
Method in brief: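 J774A.1 cells preincubated with 10 or 5 μM or DMSO for 2 h, then LPS 0.5 μg/mL for 30 min. RIPA lysates run on 12.5% SDS-PAGE, transferred to PVDF, blocked with 5% milk; probed for IκB-α and p-p65, with GAPDH and p65 as loading controls; ECL detection; densitometry.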

J774.A1 [2] = experiment: Antiinflammatory activity in LPS-induced mouse J774.A1 cells assessed as inhibition of LPS-induced TNF-alpha release at 10 uM preincubated for 30 mins followed by LPS stimulation for 24 hrs by ELISA method; assay type: functional; conditions: time 24.5 hrs
Method in brief: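 J774A.1 macrophages pretreated 30 min at 10 μM, then challenged with LPS 0.5 μg/mL for 24 h at 37 °C, 5% CO2. Medium IL-6 and TNF-α measured by ELISA, normalized to total lysate protein.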

J774.A1 [3] = experiment: Antiinflammatory activity in LPS-induced mouse J774.A1 cells assessed as inhibition of LPS-induced TNF-alpha release preincubated for 30 mins followed by LPS stimulation for 24 hrs by ELISA method; assay type: functional, cell-based
Method in brief: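 Dose-response in J774A.1 cells: 30 min pretreatment at 10, 5, 2.5 or 1.25 μM, then LPS 0.5 μg/mL for 24 h. IL-6 and TNF-α by ELISA, normalized to lysate protein; IC50 from the dose-response; 3 independent experiments, mean ± SEM.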

Mus musculus = experiment: Protection against LPS-induced C57/BL6 mouse acute lung injury model assessed as reduction in lung wet/dry ratio at 20 mg/kg via oral gavage preincubated for 30 mins followed by LPS stimulation for 6 hrs; assay type: functional, organism-based; conditions: time 6.5 hrs
Method in brief: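 Mice dosed 20 mg/kg by gavage (dexamethasone 20 mg/kg comparator), intratracheal LPS 5 mg/kg 30 min later, killed at 6 h. Right upper lobe fixed in paraformaldehyde, H&E; lung wet/dry ratio; BALF protein, total cells and neutrophils counted; n = 5 mice per group, mean ± SEM.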

In the case of COc1cc2nccc(Oc3ccc(NC(=O)c4cn(-c5ccccc5)c5ccccc5c4=O)cc3)c2cc1OC, the inhibition (J774.A1 [1]) is reported as “Dose-Dependent Effect”, the inhibition at 10 µM (J774.A1 [2]) is reported as 82.6% and the IC50 (J774.A1 [3]) is reported as 2400 nM. The inhibition (J774.A1 [3]; dose 1.25-10 µM, time 24.5 hrs) was “Dose-Dependent Effect” and the Activity (Mus musculus) was “Active”.
